Screening results as filed in PubChem BioAssay.
Sampled rows, rich in hits. Any-hit rate of the full collection: about 0.75%.
ASAP1 inh = ASAP1 ArfGAP inhibition. Q9ULH1. inhibition, % at 16.5 µM. 360,000 tested, 0.19% active. ASAP1-stimulated ARF1 GTP hydrolysis, GDP FP detection; in the data active means inhibition above about 25%
ZTA counter = ZTA (EBV) inhibition in EBNA-1 counter-screen | inhibition, % at 11 µM | AID 2234 | 320,000 tested, 0.15% active | P03206 | ZTA-DNA binding, fluorescence polarization; in the data active means inhibition above about 33%
ARFGAP1 inhibitor = inhibitors of rat ARFGAP1 | inhibition, % at 16.5 µM | Arfgap1-stimulated ARF1 GTP hydrolysis, GDP FP detection | 360,000 tested, 0.26% active | Q62848;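 active means inhibition above a per-plate limit, mean inhibition of low control wells plus 3 SD, cut at about 25% in these data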
Target sequence (Q62848 1-136 limits assumed): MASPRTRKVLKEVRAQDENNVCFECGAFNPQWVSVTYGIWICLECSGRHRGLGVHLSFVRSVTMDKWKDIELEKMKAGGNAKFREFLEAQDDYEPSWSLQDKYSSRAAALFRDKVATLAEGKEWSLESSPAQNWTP
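material = rat Arfgap1 catalytic domain, aa 1-136 | also added = human ARF1(Δ1-17)-GTP substrate | compound dosing = one concentration, 16.5 µM, DMSO 1.26% | times = GTP hydrolysis reaction 2 h at 25 °C | measured by = FP, GDP Alexa 633 tracer displaced from anti-GDP antibody, 620/688 nm | evaluation = percent inhibition of Arfgap1-stimulated GTP hydrolysis | replication = single well per compound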
EBNA-1 inhibitor = blocks EBNA-1 binding to DNA; EBNA-1 DNA binding, fluorescence polarization; inhibition, % at 14.8 µM; 300,000 tested, 0.34% active; AID 1950; in the data active means inhibition above about 28%
ARFGAP1 confirm = confirmation of rat ARFGAP1 inhibitors; AID 651608; ARFGAP1-stimulated ARF1 GTP hydrolysis, GDP tracer FP; 890 tested, 30% active; shares compounds with ARFGAP1 inhibitor; inhibition, % at 16.5 µM;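 active means average inhibition over triplicates above the hit cutoff set in the earlier primary screen, cut at about 25% in these data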
Target sequence (Q62848 whole entry, looked up): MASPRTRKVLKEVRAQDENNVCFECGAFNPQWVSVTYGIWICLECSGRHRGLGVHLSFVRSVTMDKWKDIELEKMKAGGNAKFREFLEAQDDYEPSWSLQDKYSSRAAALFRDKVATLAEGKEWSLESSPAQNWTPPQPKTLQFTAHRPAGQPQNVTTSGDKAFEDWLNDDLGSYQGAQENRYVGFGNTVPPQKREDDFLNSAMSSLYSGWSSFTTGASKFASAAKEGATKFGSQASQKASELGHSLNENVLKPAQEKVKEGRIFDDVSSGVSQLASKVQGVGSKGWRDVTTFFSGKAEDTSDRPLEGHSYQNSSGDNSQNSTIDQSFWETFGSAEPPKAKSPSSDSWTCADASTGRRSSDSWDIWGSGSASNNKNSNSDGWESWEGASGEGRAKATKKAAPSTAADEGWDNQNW
Large screens that a line does not name were inactive (follow-up assays come after a bar, where shown).

Cc1cc(OCC(=O)Nc2cccnc2)c2c(C)c(C)c(=O)oc2c1	ARFGAP1 inhibitor 29 | ARFGAP1 confirm 30
O=C(N[C@H](C(=O)N1CCC[C@H]1C(=O)NC1CCCC1)c1ccccc1)c1ccccc1	none (no result: ZTA counter, EBNA-1 inhibitor)
Brc1ccc(CN2CCN(c3ncc(Cc4ccccc4)cn3)CC2)cc1	none (no result: ZTA counter, EBNA-1 inhibitor)
COc1ccc(NC(=O)C2CCCN(S(=O)(=O)c3ccc4c(c3)CC(C)N4C(C)=O)C2)cc1 (configuration not stated)	ARFGAP1 inhibitor 26 | ARFGAP1 confirm inactive
CS(=O)(=O)N1CCCC(C(=O)NCc2ccc(F)cc2)C1 (configuration not stated)	ARFGAP1 inhibitor 27 | ARFGAP1 confirm inactive
CCc1ccc(Nc2nnc(SCn3nnc4ccccc4c3=O)s2)cc1	none
CC(=O)Nc1ccc(-c2csc(NC(=O)Cc3cccc(F)c3)n2)cc1	ARFGAP1 inhibitor 31 | ARFGAP1 confirm inactive
c1ccc(-c2nc3ccccc3nc2-c2ccc(CN3CCC4(CC3)CNc3ccccc34)cc2)cc1	none (no result: ZTA counter, EBNA-1 inhibitor)
Cc1c(-c2nc(N)nc(Nc3ccc(F)cc3)n2)oc2ccccc12	ARFGAP1 inhibitor 33 | ARFGAP1 confirm inactive
O=C(NCc1ccccc1)[C@@H]1CCCN1C(=O)[C@H]1CCCN1C(=O)c1ccc(Cl)c(Cl)c1	none (no result: ZTA counter, EBNA-1 inhibitor)
Cn1c(C(=O)NCC2CCCO2)cc2c(=O)[nH]c3ccccc3c21 (configuration not stated)	ARFGAP1 inhibitor 25 | ARFGAP1 confirm inactive
COc1ccccc1OCC(=O)NCC1CCCN(C(=O)c2ccccc2SC)C1 (configuration not stated)	none
CCOc1ccc(-c2[nH]ncc2-c2ccccc2)c(O)c1	ARFGAP1 inhibitor 25 | ARFGAP1 confirm inactive
Cc1ccc2nc(SCC(=O)c3ccccc3)nc(=O)n2c1	ARFGAP1 inhibitor 37 | ARFGAP1 confirm 47
COC(=O)[C@]12C[C@H](CC(=O)NCCC(C)C)C(=O)N(CCC3=CCCCC3)C1=C[C@H](COCc1ccccc1)O[C@@H]2C	none (no result: ZTA counter, EBNA-1 inhibitor)
COc1ccc(OC)c(-c2nnc3n2N=C(c2ccc(OC)c(OC4CCOC4)c2)CS3)c1 (configuration not stated)	ARFGAP1 inhibitor 26 (no result: ZTA counter, EBNA-1 inhibitor) | ARFGAP1 confirm inactive
O=c1ccn2c(n1)OC1CC2OC1COC(c1ccccc1)(c1ccccc1)c1ccccc1 (configuration not stated)	none (no result: ZTA counter, EBNA-1 inhibitor)
O=c1c2ccccc2nc(/C=C/c2ccccc2)n1CCc1ccccc1	ARFGAP1 inhibitor 52 | ARFGAP1 confirm inactive
O=C(COC(=O)c1ccccc1F)Nc1ccc(S(=O)(=O)N2CCOCC2)cc1	ARFGAP1 inhibitor 27 (no result: ZTA counter, EBNA-1 inhibitor) | ARFGAP1 confirm inactive
O=C(Cc1c[nH]c2ccccc12)Nc1ccc(Nc2ccncc2)cc1	none (no result: ZTA counter, EBNA-1 inhibitor)
Cc1ccc(-n2c(=O)cc(N3CCC(C)CC3)[nH]c2=O)cc1	ARFGAP1 inhibitor 26 | ARFGAP1 confirm inactive
CCOc1ccc(NC(=O)CSc2nnc(-c3ccncc3)n2CC2CCCO2)cc1 (configuration not stated)	none
COc1ccc(-n2c(=O)c3c4c(sc3n3cnnc23)CC(C)CC4)cc1 (configuration not stated)	ARFGAP1 inhibitor 27 | ARFGAP1 confirm 62
Cc1c(C(=O)Nc2ccc(-n3cnnn3)cc2)oc2ccccc12	ARFGAP1 inhibitor 26 | ARFGAP1 confirm 47
Oc1ccc(/C=C/c2ccc3cccc(O)c3n2)cc1Br	ARFGAP1 inhibitor 28 | ARFGAP1 confirm inactive
NC(=O)c1ccc(NC(=O)COC(=O)/C=C/c2cn(-c3ccccc3)nc2-c2cccnc2)cc1	ARFGAP1 inhibitor 30 | ARFGAP1 confirm 46
CCNC(=O)OCc1cn(-c2ccc(Cl)cc2)nn1	none
Cc1[nH]c2ccccc2c1CC(=O)Nc1ccc(Nc2cccnc2)c(-c2cc(F)cc(F)c2)c1	ARFGAP1 inhibitor 26 (no result: ZTA counter, EBNA-1 inhibitor) | ARFGAP1 confirm inactive
NC(=O)c1c(N)[nH]c(C(=O)c2ccccc2)c1-c1ccc(Cl)cc1Cl	none (no result: ZTA counter, EBNA-1 inhibitor)
Cc1cccc(NC(=O)CCN2CCC(C)CC2)c1	ARFGAP1 inhibitor 27 | ARFGAP1 confirm inactive
Cc1nc2ccccc2cc1C(=O)N/N=C/c1cccc([N+](=O)[O-])c1	ARFGAP1 inhibitor 25 | ARFGAP1 confirm inactive
O=C(N[C@H](Cc1ccccc1)C(=O)NCC1CCCO1)[C@H]1O[C@@H](n2ccc(=O)[nH]c2=O)[C@H](O)[C@@H]1O (some centres not stated)	none (no result: ZTA counter, EBNA-1 inhibitor)
CN(C)S(=O)(=O)Nc1ccc2c(c1)Cc1ccccc1-2	ARFGAP1 inhibitor 28 | ARFGAP1 confirm inactive
COc1ccccc1C1CC(=O)Nc2cc(C)c(C)cc21 (configuration not stated)	none
Cc1cc(C)c(NC(=O)CSc2nc3ccc(NC(=O)CSc4nnnn4Cc4ccccc4)cc3s2)c(C)c1	ARFGAP1 inhibitor 25 | ARFGAP1 confirm inactive
CC(C)[C@H](NC(=O)c1ccc(Cl)cc1Cl)C(=O)N1CCC[C@H]1C(=O)NCc1ccccc1	none (no result: ZTA counter, EBNA-1 inhibitor)
CCNC(=O)N1CCN(c2ccc(N3CCN(C(=O)NCC)[C@@H](C)C3)c(C)c2)[C@@H](C)C1	none (no result: ZTA counter, EBNA-1 inhibitor)
N#CCC(=N)N1CCN(c2ccccc2)CC1	none
CC(C)=CCC1=C(OCC(=O)O)C(=O)c2ccccc2C1=O	ARFGAP1 inhibitor 25 | ARFGAP1 confirm inactive
CCOC(=O)c1oc2ccccc2c1NC(=O)c1ccc(Cl)s1	ARFGAP1 inhibitor 32 | ARFGAP1 confirm inactive
O=C(N[C@H](C(=O)N1CCC[C@H]1C(=O)NC1CCCC1)C1CCCCC1)C1CCCC1	none (no result: ZTA counter, EBNA-1 inhibitor)
O=c1c(C(c2ccc(F)cc2)c2c(O)nc3n(c2=O)CCS3)c(O)nc2n1CCS2	ARFGAP1 inhibitor 26 | ARFGAP1 confirm inactive
Cc1ccccc1NC(=O)NCCCN1CCCC1	ARFGAP1 inhibitor 26 | ARFGAP1 confirm inactive
CCCCOCC1CN(CCCC)S(=O)(=O)c2c(Oc3ccc(C(C)C)cc3)cccc2O1 (configuration not stated)	none (no result: ZTA counter, EBNA-1 inhibitor)
COc1ccc(-c2c(-c3ccc(OCC(=O)NN)cc3O)n[nH]c2C)cc1OC	none
COC(=O)C1=C(C)N(CC(C)C)C(=S)NC1c1cccc(Br)c1 (configuration not stated)	none (no result: ZTA counter, EBNA-1 inhibitor)
CCCCS(=O)(=O)N1CCCc2nc(C)c(C)cc21	none (no result: ZTA counter, EBNA-1 inhibitor)
CCN1CCN(c2ccc(S(=O)(=O)N3CCOCC3)cc2NC(=O)/C=C/c2ccc([N+](=O)[O-])cc2)CC1	ARFGAP1 inhibitor 37 | ARFGAP1 confirm 37
COc1ccc(CNS(=O)(=O)CCNCc2ccccc2OC)cc1	ARFGAP1 inhibitor 52 (no result: ZTA counter, EBNA-1 inhibitor) | ARFGAP1 confirm inactive
CCNC(=O)C1(C)CCN(C(=O)c2ccc(OC)cc2OC)C1 (configuration not stated)	none (no result: ZTA counter, EBNA-1 inhibitor)
O=C(N[C@H](C(=O)N1CCC[C@H]1C(=O)NCc1ccccc1)c1ccccc1)c1ccc(Cl)c(Cl)c1	none (no result: ZTA counter, EBNA-1 inhibitor)
Nc1c(C(=O)NCc2ccccc2)c2nc3ccccc3nc2n1CCCN1CCOCC1	none
O=C(Nc1ccc(Oc2cccc3ccccc23)cc1)c1ccco1	ARFGAP1 inhibitor 28 | ARFGAP1 confirm inactive
COc1ccc(NC(=O)c2ccc(NC(=O)COC(=O)CC(NC(=O)c3ccccc3Cl)c3ccccc3)cc2)cc1 (configuration not stated)	ARFGAP1 inhibitor 26 | ARFGAP1 confirm inactive
C[C@H]1COc2cc(N3CCCC3)ccc2S(=O)(=O)N1	none (no result: ZTA counter, EBNA-1 inhibitor)
